Assay [1] has as its system Triticum aestivum. Kind of assay: Inhibition of stem growth of Triticum aestivum at 100 mg/L. It counts as functional. An outline of the steps:
(§1)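 Seeds of each species were grown in Petri dishes with 10 seeds per dish, at 28 °C, 70–80% RH, 16:8 h light:dark photoperiod and 3000 lx light for 5 days. Root and stem lengths were measured for the 10 seeds and averaged. Each test and its controls were run in three replicates, and the data were given probit analysis.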

For assay [2], the system named is Triticum aestivum. In words: Inhibition of root growth of Triticum aestivum at 100 mg/L. It counts as functional. An outline of the steps:
as §1

For assay [3], the system named is Echinochloa crus-galli. Kind of assay: Inhibition of stem growth of Echinochloa crus-galli at 100 mg/L. It is filed as functional. An outline of the steps:
as §1

In assay [4] the test system is Echinochloa crus-galli. In words: Inhibition of root growth of Echinochloa crus-galli at 100 mg/L. It counts as functional. An outline of the steps:
as §1

The subject of assay [5] is Sorghum bicolor. In words: Inhibition of stem growth of Sorghum bicolor at 100 mg/L. It is filed as functional. An outline of the steps:
as §1

Assay [6] deals with Sorghum bicolor. Kind of assay: Inhibition of root growth of Sorghum bicolor at 100 mg/L. It is filed as functional. An outline of the steps:
as §1

Assay [7] has as its system Brassica rapa subsp. oleifera. Kind of assay: Inhibition of stem growth of Brassica campestris at 100 mg/L. It is filed as functional. An outline of the steps:
as §1

Assay [8] concerns Brassica rapa subsp. oleifera. Kind of assay: Inhibition of root growth of Brassica campestris at 100 mg/L. It is filed as functional. An outline of the steps: as §1
In assay [9] the test system is Radish. In words: Inhibition of stem growth of Raphanus sativus at 100 mg/L. It counts as functional. An outline of the steps: as §1
Assay [10] deals with Radish. In words: Inhibition of root growth of Raphanus sativus at 100 mg/L. It is filed as functional. An outline of the steps: as §1
In assay [11] the test system is Cucumis sativus. Kind of assay: Inhibition of stem growth of Cucumis sativus at 100 mg/L. It counts as functional. An outline of the steps:
as §1

For assay [12], the system named is Cucumis sativus. In words: Inhibition of root growth of Cucumis sativus at 100 mg/L. It counts as functional. An outline of the steps:
as §1

The subject of assay [13] is Aphis. Kind of assay: Insecticidal activity against Aphis medicagini at 250 mg/L. It counts as functional. An outline of the steps: (§2)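 Groups of 10 of each species were placed in glass Petri dishes and sprayed with test solution using a Potter sprayer. After air-drying, they were held under normal rearing conditions. Mortality at 72 h was taken from the number and size of live larvae relative to untreated controls.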

Assay [14] relates to Triticum aestivum. Kind of assay: Herbicidal activity against Triticum aestivum at 450 g ai/ha in greenhouse in vivo test. It is filed as functional, organism-based.
Assay [15] concerns Echinochloa crus-galli. In words: Herbicidal activity against Echinochloa crus-galli at 450 g ai/ha in greenhouse in vivo test. It counts as functional, organism-based.
Assay [16] deals with Sorghum bicolor. In words: Herbicidal activity against Sorghum bicolor at 450 g ai/ha in greenhouse in vivo test. It is filed as functional, organism-based.
Assay [17] deals with Brassica rapa subsp. oleifera. In words: Herbicidal activity against Brassica campestris at 450 g ai/ha in greenhouse in vivo test. It is filed as functional, organism-based.
The subject of assay [18] is Radish. In words: Herbicidal activity against Raphanus sativus at 450 g ai/ha in greenhouse in vivo test. It counts as functional, organism-based.
In assay [19] the test system is Cucumis sativus. In words: Herbicidal activity against Cucumis sativus at 450 g ai/ha in greenhouse in vivo test. It counts as functional, organism-based.
Assay [20] has as its system Tetranychus cinnabarinus. Kind of assay: Insecticidal activity against Tetranychus cinnabarinus at 250 mg/L. It counts as functional. An outline of the steps:
as §2

Calls of active or inactive are those of the source. The rule behind the calls is not given here.

As to `O=c1n(Cc2nnc(SCc3ccccc3)s2)nnn1-c1ccc(Cl)cc1`, the inhibition at 100 µg/mL is 60% in [1]; 60% in assay [2]; 70% in [3]; 60% in assay [4]; 70% in [5]; 60% in assay [6]. Moreover, the inhibition at 100 µg/mL was 50% in assay [7]; 60% in assay [8]; 40% in assay [9]; 60% in assay [10]; 60% in assay [11]; 60% in assay [12]. Moreover, the Activity was 5.7% in [13] and 2.9% in assay [20]. For the same compound, the result in [14], in assay [15], in [16], in assay [17], in assay [18] and in assay [19] was inactive.

In the case of `CO/C=C\C(C(=O)OC)c1ccccc1CSc1nnc(Cn2nnn(-c3ccc(Cl)cc3)c2=O)s1` (stereo not given), the inhibition at 100 µg/mL is 40% in [1]; 0% in [2]; 0% in [3]; 30% in assay [4]; 0% in assay [5]; 60% in assay [6]. Moreover, the inhibition at 100 µg/mL in [7] was determined as 30%; in assay [8], 30%; in assay [9] it was 30%; in assay [10], 60%; in assay [11], 30%; in assay [12], 30%. For the same compound, the Activity in assay [13] is 2.9%; in [20] it was 0%. The outcome in assay [14], in [15], in assay [16], in assay [17], in assay [18] and in assay [19] was inactive.

Consider `C=CCSc1nnc(Cn2nnn(-c3ccc(Cl)cc3)c2=O)s1`, for which the inhibition at 100 µg/mL in assay [1] was 40%; in [2], 50%; in assay [3], 70%; in assay [4], 60%; in assay [5] it was 0%; in assay [6] it was 60%. The inhibition at 100 µg/mL was 40% in [7]; 60% in [8]; 40% in [9]; 40% in assay [10]; 0% in [11]; 0% in assay [12]. Moreover, the Activity in [13] worked out at 0%; in [20], 72.9%. Besides, the result in [14], in assay [15], in assay [16], in assay [17], in assay [18] and in assay [19] was inactive.

For the compound `CCOC(=O)Cn1nnn(-c2ccc(Cl)cc2)c1=O`, the inhibition at 100 µg/mL in [1] worked out at 30%; in assay [2] it was 30%; in assay [3], 0%; in assay [4], 0%; in assay [5] it was 20%; in assay [6], 20%. Besides, the inhibition at 100 µg/mL worked out at 70% in assay [7]; 85% in [8]; 40% in assay [9]; 80% in [10]; 0% in assay [11]; 0% in assay [12]. Moreover, the results for the Activity in assay [13] and in [20] were 8.3% and 0%, respectively. Also, the result in assay [14], in [15], in assay [16], in assay [17], in assay [18] and in [19] was inactive.

(Values after ChEMBL document CHEMBL1142895, “Discovery of a new insecticide lead by optimizing a target-diverse scaffold: tetrazolinone derivatives” (2007).)
